≈ marks a conversion by molar mass, not a printed value.
Assays:
Staphylococcus aureus [1] = experiment: Antibacterial activity against methicillin-sensitive Staphylococcus aureus ATCC 29213 by broth microdilution method; assay type: functional
Staphylococcus aureus [2] = experiment: Antibacterial activity against methicillin-resistant Staphylococcus aureus ATCC 33591 by broth microdilution method; assay type: functional
[3] = tested on: Staphylococcus epidermidis; experiment: Antibacterial activity against biofilm producing Staphylococcus epidermidis ATCC 35984 by broth microdilution method; assay type: functional
Enterococcus faecalis [4] = experiment: Antibacterial activity against Enterococcus faecalis ATCC 29212 by broth microdilution method; assay type: functional
Bacillus spizizenii = experiment: Antibacterial activity against Bacillus subtilis ATCC 6633 by broth microdilution method; assay type: functional
Enterococcus faecalis [5] = experiment: Antibacterial activity against VanB+ Enterococcus faecalis ATCC 51299 by broth microdilution method; assay type: functional
[6] = tested on: Staphylococcus epidermidis; experiment: Antibacterial activity against Staphylococcus epidermidis expressing mecA by broth microdilution method; assay type: functional
Enterococcus faecalis [7] = experiment: Antibacterial activity against VanA+ Enterococcus faecalis 15376 by broth microdilution method; assay type: functional
[8] = Antiviral activity against Influenza A virus (A/Hong Kong/7/1987(H3N2)) infected in MDCK cells assessed as reduction of virus-induced cytopathic effect after 72 hrs by microscopic analysis; assay type: functional, cell-based
Method in brief: (§1)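 Subconfluent MDCK cultures given serial compound dilutions together with virus at MOI 0.0004 PFU/cell. Incubation 72 h at 35°C. […] Means of 2 to 5 independent tests.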

[9] = Cytotoxicity against MDCK cells after 72 hrs by microscopic analysis; assay type: cell-based, Canis lupus familiaris; settings: dog
Method in brief: (§2)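 Uninfected MDCK cultures were run in parallel with serial compound dilutions for 72 h at 35°C. MCC is the concentration producing minimal changes in cell morphology, judged by microscopy. […] Means of 2 to 5 independent tests.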

Influenza B virus [10] = experiment: Antiviral activity against Influenza B virus (B/Hong Kong/05/1972) infected in MDCK cells assessed as reduction of virus-induced cytopathic effect after 72 hrs by microscopic analysis; assay type: functional, cell-based; settings: B/Hong Kong/05/1972, MDCK; method in brief: as §1
[11] = Antiviral activity against Influenza A virus (A/Hong Kong/7/1987(H3N2)) infected in MDCK cells assessed as cell viability after 72 hrs by MTS assay; assay type: functional, cell-based; method in brief: as §1
[12] = Cytotoxicity against MDCK cells after 72 hrs by MTS assay; assay type: cell-based, Canis lupus familiaris; settings: dog; method in brief: as §2
Influenza A virus [13] = experiment: Antiviral activity against Influenza A virus (A/Puerto Rico/8/34(H1N1)) infected in MDCK cells assessed as reduction of virus-induced cytopathic effect after 72 hrs by microscopic analysis; assay type: functional, organism-based; settings: A/Puerto Rico/8/1934(H1N1)
Method in brief: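 Subconfluent MDCK cultures given serial compound dilutions together with virus at MOI 0.0004 PFU/cell. Incubation 72 h at 35°C. Means of 2 to 5 independent tests.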

Influenza B virus [14] = experiment: Antiviral activity against Influenza B virus (B/Hong Kong/05/1972) infected in MDCK cells assessed as cell viability after 72 hrs by MTS assay; assay type: functional, cell-based; settings: B/Hong Kong/05/1972, MDCK; method in brief: as §1
Influenza A virus [15] = experiment: Antiviral activity against Influenza A virus (A/Puerto Rico/8/34(H1N1)) infected in MDCK cells assessed as cell viability after 72 hrs by MTS assay; assay type: functional, organism-based, A/Puerto Rico/8/1934(H1N1); settings: Influenza A virus, A/Puerto Rico/8/1934(H1N1), MDCK, 72 h; method in brief: as §1

Row | SMILES | MIC (Staphylococcus aureus [1]) [µg/mL] | MIC (Staphylococcus aureus [2]) [µg/mL] | MIC [3] [µg/mL] | MIC (Enterococcus faecalis [4]) [µg/mL] | MIC (Bacillus spizizenii) [µg/mL] | MIC (Enterococcus faecalis [5]) [µg/mL] | MIC [6] [µg/mL] | MIC (Enterococcus faecalis [7]) [µg/mL] | EC50 [8] [µM] | MCC at 72 h [9] [µM] | EC50 (Influenza B virus [10]) [µM] | EC50 [11] [µM] | CC50 at 72 h [12] [µM] | EC50 (Influenza A virus [13]) [µM] | EC50 (Influenza B virus [14]) [µM] | EC50 (Influenza A virus [15]) [µM]
1 | COC(=O)[C@H]1NC(=O)[C@H]2NC(=O)[C@H](NC(=O)[C@@H]3NC(=O)[C@H]4NC(=O)[C@H](NC(=O)[C@H](Nc5c(NCc6ccc(-c7ccccc7)cc6)c(=O)c5=O)c5ccc(O)c(c5)Oc5cc4cc(O)c5C)[C@H](O)c4ccc(cc4)Oc4cc3cc(c4O)Oc3ccc(cc3)[C@H]2O)c2ccc(O)c(c2)-c2c(O)cc(O)cc21 | 1 (≈ 0.697 µM) | 8 (≈ 5.57 µM) | 2 (≈ 1.39 µM) | 1 (≈ 0.697 µM) | 2 (≈ 1.39 µM) | 8 (≈ 5.57 µM) | 2 (≈ 1.39 µM) |  |  |  |  |  |  |  |  | 
2 | CC(=O)N[C@H]1[C@H](O[C@@H]2c3ccc(c(Cl)c3)Oc3cc4cc(c3O)Oc3ccc(cc3Cl)C[C@H]3NC(=O)[C@H](Nc5c(NCc6ccc(-c7ccccc7)cc6)c(=O)c5=O)c5ccc(O)c(c5)Oc5cc(O)cc(c5)[C@H](NC3=O)C(=O)N[C@H]4C(=O)N[C@H]3C(=O)N[C@@H]2C(=O)N[C@H](C(=O)O)c2cc(O)cc(O)c2-c2cc3ccc2O)O[C@H](CO)[C@@H](O)[C@@H]1O | 1 (≈ 0.601 µM) | 4 (≈ 2.4 µM) | 1 (≈ 0.601 µM) | 4 (≈ 2.4 µM) | 4 (≈ 2.4 µM) | 8 (≈ 4.81 µM) | 1 (≈ 0.601 µM) | 256 (≈ 154 µM) |  |  |  |  |  |  |  | 
3 | COC(=O)[C@H]1NC(=O)[C@H]2NC(=O)[C@H](NC(=O)[C@@H]3NC(=O)[C@H]4NC(=O)[C@@H](Cc5ccc(c(Cl)c5)Oc5cc3cc(c5O)Oc3ccc(cc3Cl)[C@H]2O[C@@H]2O[C@H](CO)[C@@H](O)[C@H](O)[C@H]2NC(C)=O)NC(=O)[C@H](N)c2ccc(O)c(c2)Oc2cc(O)cc4c2)c2ccc(O)c(c2)-c2c(O)cc(O)cc21 | 0.5 (≈ 0.353 µM) | 1 (≈ 0.706 µM) | 0.5 (≈ 0.353 µM) | 2 (≈ 1.41 µM) | 0.5 (≈ 0.353 µM) | 1 (≈ 0.706 µM) | 0.5 (≈ 0.353 µM) | 0.5 (≈ 0.353 µM) |  |  |  |  |  |  |  | 
4 | COC(=O)[C@H]1NC(=O)[C@H]2NC(=O)[C@H](NC(=O)[C@@H]3NC(=O)[C@H]4NC(=O)[C@@H](Cc5ccc(c(Cl)c5)Oc5cc3cc(c5O)Oc3ccc(cc3Cl)[C@H]2O[C@@H]2O[C@H](CO)[C@@H](O)[C@H](O)[C@H]2NC(C)=O)NC(=O)[C@H](Nc2c(OC)c(=O)c2=O)c2ccc(O)c(c2)Oc2cc(O)cc4c2)c2ccc(O)c(c2)-c2c(O)cc(O)cc21 | 2 (≈ 1.31 µM) | 8 (≈ 5.24 µM) | 4 (≈ 2.62 µM) | 2 (≈ 1.31 µM) | 8 (≈ 5.24 µM) | 4 (≈ 2.62 µM) | 8 (≈ 5.24 µM) | 0.5 (≈ 0.328 µM) |  |  |  |  |  |  |  | 
5 | COC(=O)[C@H]1NC(=O)[C@H]2NC(=O)[C@H](NC(=O)[C@@H]3NC(=O)[C@H]4NC(=O)[C@@H](Cc5ccc(c(Cl)c5)Oc5cc3cc(c5O)Oc3ccc(cc3Cl)[C@H]2O[C@@H]2O[C@H](CO)[C@@H](O)[C@H](O)[C@H]2NC(C)=O)NC(=O)[C@H](Nc2c(NCc3ccc(-c5ccccc5)cc3)c(=O)c2=O)c2ccc(O)c(c2)Oc2cc(O)cc4c2)c2ccc(O)c(c2)-c2c(O)cc(O)cc21 | 2 (≈ 1.19 µM) | 0.5 (≈ 0.298 µM) | 0.5 (≈ 0.298 µM) | 0.5 (≈ 0.298 µM) | 8 (≈ 4.77 µM) | 0.5 (≈ 0.298 µM) | 0.5 (≈ 0.298 µM) | 0.5 (≈ 0.298 µM) |  |  |  |  |  |  |  | 
6 | COc1c(N[C@H]2C(=O)N[C@@H]3Cc4ccc(c(Cl)c4)Oc4cc5cc(c4O)Oc4ccc(cc4Cl)[C@@H](O)[C@@H]4NC(=O)[C@H](NC(=O)[C@@H]5NC(=O)[C@@H](NC3=O)c3cc(O)cc(c3)Oc3cc2ccc3O)c2ccc(O)c(c2)-c2c(O)cc(O)cc2[C@@H](C(=O)O)NC4=O)c(=O)c1=O | 1 (≈ 0.764 µM) | 2 (≈ 1.53 µM) | 2 (≈ 1.53 µM) | 4 (≈ 3.06 µM) | 16 (≈ 12.2 µM) | 8 (≈ 6.11 µM) | 2 (≈ 1.53 µM) | 2 (≈ 1.53 µM) |  |  |  |  |  |  |  | 
7 | O=C1N[C@H]2C(=O)N[C@H]3C(=O)N[C@H](C(=O)N[C@H](C(=O)O)c4cc(O)cc(O)c4-c4cc3ccc4O)[C@H](O)c3ccc(c(Cl)c3)Oc3cc2cc(c3O)Oc2ccc(cc2Cl)C[C@H]2NC(=O)[C@H](Nc3c(NCc4ccc(-c5ccccc5)cc4)c(=O)c3=O)c3ccc(O)c(c3)Oc3cc(O)cc(c3)[C@@H]1NC2=O | 2 (≈ 1.37 µM) | 2 (≈ 1.37 µM) | 0.5 (≈ 0.342 µM) | 1 (≈ 0.685 µM) | 8 (≈ 5.48 µM) | 8 (≈ 5.48 µM) | 2 (≈ 1.37 µM) | 1 (≈ 0.685 µM) |  |  |  |  |  |  |  | 
8 | COC(=O)[C@H]1NC(=O)[C@H]2NC(=O)[C@H](NC(=O)[C@@H]3NC(=O)[C@H]4NC(=O)[C@@H](Cc5ccc(c(Cl)c5)Oc5cc3cc(c5O)Oc3ccc(cc3Cl)[C@H]2O)NC(=O)[C@H](Nc2c(NCc3ccc(-c5ccccc5)cc3)c(=O)c2=O)c2ccc(O)c(c2)Oc2cc(O)cc4c2)c2ccc(O)c(c2)-c2c(O)cc(O)cc21 | 128 (≈ 86.8 µM) | 256 (≈ 174 µM) | 256 (≈ 174 µM) | 64 (≈ 43.4 µM) | 256 (≈ 174 µM) | 256 (≈ 174 µM) | 32 (≈ 21.7 µM) | 128 (≈ 86.8 µM) |  |  |  |  |  |  |  | 
9 | COC(=O)[C@H]1NC(=O)[C@H]2NC(=O)[C@H](NC(=O)[C@@H]3NC(=O)[C@H]4NC(=O)[C@@H](Cc5ccc(cc5)Oc5cc3cc(c5O)Oc3ccc(cc3)[C@H]2O)NC(=O)[C@H](Nc2c(NCc3ccc(-c5ccccc5)cc3)c(=O)c2=O)c2ccc(O)c(c2)Oc2cc(O)cc4c2)c2ccc(O)c(c2)-c2c(O)cc(O)cc21 | 8 (≈ 5.69 µM) | 32 (≈ 22.8 µM) | 32 (≈ 22.8 µM) | 4 (≈ 2.85 µM) | 16 (≈ 11.4 µM) | 4 (≈ 2.85 µM) | 8 (≈ 5.69 µM) | 16 (≈ 11.4 µM) |  |  |  |  |  |  |  | 
10 | Cc1c(O)cc2cc1Oc1cc(ccc1O)[C@@H](N)C(=O)N[C@H]1C(=O)N[C@@H]2C(=O)N[C@H]2C(=O)N[C@H]3C(=O)N[C@H](C(=O)N[C@@H](C(=O)O)c4cc(O)cc(O[C@H]5O[C@H](CO)[C@@H](O)[C@H](O)[C@@H]5O)c4-c4cc3ccc4O)[C@H](O[C@H]3C[C@@H](N)[C@@H](O)[C@H](C)O3)c3ccc(cc3)Oc3cc2cc(c3O[C@H]2O[C@@H](CO[C@H]3O[C@H](C)[C@@H](O)[C@H](O)[C@@H]3O)[C@H](O)[C@@H](O)[C@@H]2O[C@H]2O[C@H](CO)[C@@H](O)[C@H](O)[C@@H]2O[C@H]2O[C@H](CO)[C@@H](O)[C@@H]2O)Oc2ccc(cc2)[C@H]1O [RISTOCETIN] | 128 (≈ 62.3 µM) | 32 (≈ 15.6 µM) | 2 (≈ 0.974 µM) | 4 (≈ 1.95 µM) | 16 (≈ 7.79 µM) | 256 (≈ 125 µM) | 128 (≈ 62.3 µM) | 16 (≈ 7.79 µM) |  |  |  |  |  |  |  | 
11 | N[C@H]1C(=O)N[C@@H]2Cc3ccc(c(Cl)c3)Oc3cc4cc(c3O)Oc3ccc(cc3Cl)[C@@H](O)[C@@H]3NC(=O)[C@H](NC(=O)[C@@H]4NC(=O)[C@@H](NC2=O)c2cc(O)cc(c2)Oc2cc1ccc2O)c1ccc(O)c(c1)-c1c(O)cc(O)cc1[C@@H](C(=O)O)NC3=O [TEICOPLANIN AGLYCON] |  |  |  |  |  |  |  |  | > 100 | 100 | > 100 | > 100 | > 100 | > 100 | > 100 | > 100
